This assay in a line: yeast growth toxicity, wild-type and mutant, primary screen, cytotoxicity control for eIF2B function restoration project, wild-type and eIF2Bepsilon R284H mutant, A595 (AID 685).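 Further: 0% = untreated cell controls and 100% = YPD media blanks without cells.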 The note with it: A595 turbidity, 16 h, stronger effect = higher value, screened at 25 µM (by protocol). In outline:
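Schedule: 16 h growth with compound, 30 °C. System: yeast, wild-type or eIF2Bepsilon-R284H mutant. Doses: one dose, 25 µM compound[…]. Buffer or medium: YPD. Signal: turbidity measured as absorbance at 595 nm. Read-out basis: growth inhibition (%) versus cell controls and blanks.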

Where [1] appears, read: S. cerevisiae eIF2Bepsilon-R284H mutant growth.

Hit rate of the full screen: of about 30,000 compounds, about 80 (0.3%) were called active. The sample holds actives, similar compounds and a random draw of the others, so the mix is not that of the screen.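 How the source made its calls: active means mutant and wild-type yeast strains alike exhibit over 30% growth inhibition; inconclusive means a strain exceeds 50% while the second remains under 30%; inactive means the rest.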

Consider `C=CCc1ccc(OCCOc2cccc(/C=N/n3cnnc3)c2)c(OC)c1`, for which the growth inhibition by setting is: under setting [1], -40.9%; (S. cerevisiae wild-type growth) 5% (inactive).
Consider `Cc1ccc(S(=O)(=O)N2CCN(S(=O)(=O)N3CCOCC3)CC2)cc1`, for which the growth inhibition is -11.9% under setting [1] and 10.3% (inactive) (S. cerevisiae wild-type growth).
Taken in the same sequence, the figures for `NC(=O)c1ncc(C(F)(F)F)cc1Oc1ccc(F)cc1` were -3.33% and 19.2% (inactive).
The corresponding values for `CCn1cc(C(=O)NCC2CCCO2)c(=O)c2cc(S(=O)(=O)N3CCCCC3)ccc21` (stereo unspecified) are -11.1% and 6.79% (inactive).
Taken in the same sequence, the figures for `CCN(CC)C(=O)CSc1nnc(C2CCCCC2)o1` were 6.82% and 9.66% (inactive).
In the case of `OC(c1ccccc1)c1nccn1Cc1ccccc1` (stereo unspecified), the growth inhibition under setting [1] amounted to 6.98% and the growth inhibition (S. cerevisiae wild-type growth) is 31% (inactive).
Taken in the same sequence, the figures for `COc1cc(C)c(C(C)C)cc1S(=O)(=O)n1ccnc1` were -20% and -17% (inactive).
`CC(Oc1ccc(Cl)cc1)c1ccnn1S(C)(=O)=O` (stereo unspecified): the growth inhibition runs as follows: under setting [1], 10.8%; (S. cerevisiae wild-type growth) 28.1% (inactive).
The corresponding values for `CCn1nccc1C(=O)Nc1ccc(Cl)c(Cl)c1` are -8.33% and 12.8% (inactive).
As to `CCCc1nc(NCc2ccc3c(c2)OCO3)c2nnn(Cc3ccccc3Cl)c2n1`, the growth inhibition under setting [1] is -4.84% and the growth inhibition (S. cerevisiae wild-type growth) was -14.3% (inactive).
Taken in the same sequence, the figures for `COc1cc(S(=O)(=O)N(Cc2cccs2)C2CC2)ccc1-n1cnnn1` were -4.17% and 13% (inactive).
The corresponding values for `COc1ccc(NC(=O)Cn2c(=O)n(Cc3ccco3)c(=O)c3ccccc32)cc1` are -12.8% and -47.3% (inactive).
The corresponding values for `CCCCSc1[nH]c(=O)c(C(=O)OCC)cc1C#N` are 5% and 2.76% (inactive).
Take `CCOc1ccc(NC(=O)C2CCCN(C(=O)Nc3ccccc3)C2)cc1` (stereo unspecified): the growth inhibition by setting is: under setting [1], 8.33%; (S. cerevisiae wild-type growth) 16.3% (inactive).
`CCOc1cc(N2CCOCC2)c(OCC)cc1NC(=O)COC(=O)[C@H](Cc1c[nH]c2ccccc12)NC(C)=O`: the growth inhibition under setting [1] stood at 6.98% and the growth inhibition (S. cerevisiae wild-type growth) was 26.6% (inactive).
In the case of `Cc1cc(C)c2nc(NC(=O)C3CCCO3)sc2c1` (stereo unspecified), the growth inhibition was 28.2% under setting [1] and 10.3% (inactive) (S. cerevisiae wild-type growth).
The corresponding values for `CCOc1ccc(S(=O)(=O)NCCSc2ccccc2)cc1` are 12.5% and 10% (inactive).
The corresponding values for `CCc1ccc(NC(=O)CN2C(=O)CSC2=O)cc1` are -8.82% and 5% (inactive).
The corresponding values for `O=C1CC(Sc2ncn[nH]2)C(=O)N1c1ccccc1` (stereo unspecified) are 56.8% and 43.7% (active).
Regarding `CCC(c1nnnn1C1CCCC1)N1CCN(C(=O)c2ccco2)CC1` (stereo unspecified), the growth inhibition runs as follows: under setting [1], -13.6%; (S. cerevisiae wild-type growth) -4.24% (inactive).
Taken in the same sequence, the figures for `CCCCc1nnc(NC(=O)CSc2nc(C)cc(=O)[nH]2)s1` were 20% and 14.6% (inactive).
Taken in the same sequence, the figures for `Cc1ccc(-n2ccc(=O)c(C(=O)O)n2)cc1` were 18.9% and 4.62% (inactive).
For `CC(C)=C1SC(N2CCN(c3cccc(C)c3)CC2)=NC1=O`, the growth inhibition is, setting by setting: under setting [1], 16.2%; (S. cerevisiae wild-type growth) 11.8% (inactive).
The corresponding values for `COC(=O)c1ccc(/C=N\n2c(C)nnc2C)cc1` are -3.85% and -0.22% (inactive).
Regarding `Cc1cc(C)n(-c2ccc(Cl)c(C(=O)O)n2)n1`, the growth inhibition was -10% under setting [1] and 22.7% (inactive) (S. cerevisiae wild-type growth).
With `CN1C(=O)C(CC(N)=O)N(NC(=O)c2ccc(Cl)cc2)C1=S` (stereo unspecified), the growth inhibition is 9.52% under setting [1] and 33.8% (inactive) (S. cerevisiae wild-type growth).
Taken in the same sequence, the figures for `O=c1c2ccccc2nc(CSc2nnnn2-c2ccccc2)n1-c1ccccc1` were -14.8% and -3.81% (inactive).
The corresponding values for `CCOC(=O)c1c(NC(=O)CSc2nnc(CNc3ccc(C)cc3C)o2)sc(C)c1C` are 25.9% and 25.9% (inactive).
`COc1cccc(OCc2cc(/C=N/NC(=O)c3nc(Cl)c(Cl)c(N)c3Cl)ccc2OC)c1`: the growth inhibition under setting [1] was determined as -17.9% and the growth inhibition (S. cerevisiae wild-type growth) is -14.8% (inactive).
The corresponding values for `COC(=O)c1cc(NC(=O)CC2C(=O)NCCN2C(=O)c2ccc(F)cc2)cc(C(=O)OC)c1` (stereo unspecified) are 14.3% and 3.33% (inactive).
With `CCOc1cc(NC(=O)c2cnccn2)c(OCC)cc1NC(=O)c1ccc(C)cc1`, the growth inhibition runs as follows: under setting [1], -33.3%; (S. cerevisiae wild-type growth) -5.09% (inactive).
Taken in the same sequence, the figures for `O=C(CCc1ccccc1)NCc1cccnc1` were 4.55% and -12.1% (inactive).
In the case of `Cc1ccc(CNC(=O)COc2ccc(S(=O)(=O)NC(C)C)cc2)cc1`, the growth inhibition reads like this: under setting [1], 11.6%; (S. cerevisiae wild-type growth) 20.3% (inactive).
Taken in the same sequence, the figures for `CC(C)N(C(=O)COC(=O)c1ccccc1C(=O)N1CCN(c2ccc(F)cc2)CC1)C(C)C` were -1.35% and -10% (inactive).
In the case of `Nc1nc(SCc2ccccc2Cl)n[nH]1`, the growth inhibition is 16.2% under setting [1] and -0.77% (inactive) (S. cerevisiae wild-type growth).
Taken in the same sequence, the figures for `COC(=O)C1C(=O)NCC1c1ccc(OC)cc1` (stereo unspecified) were 10.3% and 14.6% (inactive).
The corresponding values for `O=C(NC(=O)c1ccccc1)NC(=O)c1ccccc1` are 5.26% and 12.5% (inactive).
The corresponding values for `O=C(c1ccc(CN2CCOCC2)cc1)N1CCN(c2ccccc2F)CC1` are 8.33% and 11.9% (inactive).
Take `COc1ccc(-c2cc(C(F)(F)F)nc(NCc3cccnc3)n2)cc1`: the growth inhibition is, setting by setting: under setting [1], 25.5%; (S. cerevisiae wild-type growth) 15.3% (inactive).
In the case of `Cc1cc(C)cc(NC(=O)C2CCN(c3nc(C)cc(C)n3)CC2)c1`, the growth inhibition is, setting by setting: under setting [1], -2.94%; (S. cerevisiae wild-type growth) 5.33% (inactive).
Consider `Cc1cc(C(=O)Nc2ccccc2N2CCOCC2)c2ccccc2n1`, for which the growth inhibition is 15.2% under setting [1] and 28.1% (inactive) (S. cerevisiae wild-type growth).
Taken in the same sequence, the figures for `CS(=O)(=O)N1CCN(c2cccc(Cl)n2)CC1` were 18.9% and -6.15% (inactive).
For the molecule `CC(=O)Nc1cccc(Oc2cc(C#N)c(C#N)cc2N2CCOCC2)c1`, the growth inhibition runs as follows: under setting [1], -4.55%; (S. cerevisiae wild-type growth) -7.1% (inactive).

For the origin of these results see PubChem BioAssay AID685 (PCMD, 2007).
